Laboratory results from ChEMBL document CHEMBL1909519, “L-Proline anchored multicomponent synthesis of novel pyrido[2,3-a]carbazoles; investigation of in vitro antimicrobial, antioxidant, cytotoxicity and structure activity relationship studies” (Eur J Med Chem, 2011).
Converted amounts (≈) assume the structure as drawn.

Columns and labels:
Klebsiella pneumoniae [1] = assay: Antibacterial activity against Klebsiella pneumoniae after 24 hrs by agar disk diffusion assay; format: functional
In short: (§1)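 Gram-negative clinical isolates (PSG Hospital, Coimbatore) tested by agar well diffusion on nutrient agar. Compounds dissolved in DMSO at 0 (control), 25, 50, 75, 100; DMSO was the negative control and ciprofloxacin ([…]) the positive control. Incubation 37 ± 2 °C for 24 h, then inhibition zone diameter measured in mm.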

Escherichia coli [2] = assay: Antibacterial activity against Escherichia coli at 50 ug/ml after 24 hrs by agar disk diffusion assay; format: functional; details: read-out: DIZ; in short: as §1
Candida albicans [3] = assay: Antifungal activity against Candida albicans after 48 hrs by agar disk diffusion assay; format: functional
In short: (§2)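 Fungal isolates (PSG Hospital, Coimbatore) grown on Sabouraud dextrose agar; agar well diffusion with compounds in DMSO at 0 (control), 25, 50, 75, 100. DMSO negative control, fluconazole ([…]) positive control. Plates held 28 ± 2 °C for 48 h; zone of inhibition diameter recorded in mm.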

SK-OV-3 [4] = assay: Cytotoxicity against human SKOV3 cells up to 50 ug/ml after 48 hrs by SRB assay; format: functional, cell-based
In short: (§3)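 Cells in RPMI-1640 with 10% heat-inactivated FBS, 1 mM NaHCO3, 2 mM L-glutamine, 37 °C, 5% CO2; seeded (B16F10 5 × 10⁴ cells/mL, others 1 × 10⁵ cells/mL), 24 h, then compounds in DMSO at 1.56–50 for 48 h, triplicate wells. TCA fixation, SRB staining 30 min, tris extraction, OD 520 nm; IC50 by linear regression, mean ± SD of three independent experiments; cisplatin positive control.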

Staphylococcus aureus [5] = assay: Antibacterial activity against Staphylococcus aureus after 24 hrs by agar disk diffusion assay; format: functional
In short: (§4)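 Agar well diffusion on nutrient agar against Gram-positive clinical isolates (PSG Hospital, Coimbatore). Compounds in DMSO tested at 0 (control), 25, 50, 75, 100; DMSO as solvent and negative control; ciprofloxacin ([…]) as positive control. Plates incubated 37 ± 2 °C, 24 h; zone of inhibition diameter read in mm.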

Aspergillus niger [6] = assay: Antifungal activity against Aspergillus niger at 50 ug/ml after 48 hrs by agar disk diffusion assay; format: functional; details: read-out: DIZ; in short: as §2
Staphylococcus aureus [7] = assay: Antibacterial activity against Staphylococcus aureus at 50 ug/ml after 24 hrs by agar disk diffusion assay; format: functional; details: read-out: DIZ; in short: as §4
Klebsiella pneumoniae [8] = assay: Antibacterial activity against Klebsiella pneumoniae at 50 ug/ml after 24 hrs by agar disk diffusion assay; format: functional; details: read-out: DIZ; in short: as §1
HCT-15 [9] = assay: Cytotoxicity against human HCT15 cells after 48 hrs by SRB assay; format: functional, cell-based; details: HCT-15, 48 h; in short: as §3
Enterococcus faecalis [10] = assay: Antibacterial activity against Enterococcus faecalis after 24 hrs by agar disk diffusion assay; format: functional; in short: as §4
A549 [11] = assay: Cytotoxicity against human A549 cells after 48 hrs by SRB assay; format: functional, cell-based; details: A549, 48 h; in short: as §3
Aspergillus niger [12] = assay: Antifungal activity against Aspergillus niger after 48 hrs by agar disk diffusion assay; format: functional; in short: as §2
[13] = test system: Radical scavenging activity; assay: Antioxidant activity assessed as DPPH radical scavenging activity after 30 mins by micro plate reader; format: functional
In short: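 DPPH assay: various compound concentrations brought to volume with ethanol, mixed with 0.1 mM ethanolic DPPH alongside vitamin C standard; shaken 30 min at 24 °C, absorbance read at 517 nm; concentration giving 50% decrease determined.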

Escherichia coli [14] = assay: Antibacterial activity against Escherichia coli after 24 hrs by agar disk diffusion assay; format: functional; in short: as §1
Candida albicans [15] = assay: Antifungal activity against Candida albicans at 50 ug/ml after 48 hrs by agar disk diffusion assay; format: functional; details: read-out: DIZ; in short: as §2
[16] = Cytotoxicity against human SK-MEL-12 cells after 48 hrs by SRB assay; format: functional, cell-based; in short: as §3
Enterococcus faecalis [17] = assay: Antibacterial activity against Enterococcus faecalis at 50 ug/ml after 24 hrs by agar disk diffusion assay; format: functional; details: read-out: DIZ; in short: as §4
B16-F10 [18] = assay: Cytotoxicity against mouse B16F10 cells after 48 hrs by SRB assay; format: functional, cell-based; details: B16-F10, 48 h; in short: as §3
Aspergillus niger [19] = assay: Antifungal activity against Aspergillus niger at 100 ug/ml after 48 hrs by agar disk diffusion assay; format: functional; details: read-out: DIZ; in short: as §2
Escherichia coli [20] = assay: Antibacterial activity against Escherichia coli at 100 ug/ml after 24 hrs by agar disk diffusion assay; format: functional; details: read-out: DIZ; in short: as §1
Candida albicans [21] = assay: Antifungal activity against Candida albicans at 100 ug/ml after 48 hrs by agar disk diffusion assay; format: functional; details: read-out: DIZ; in short: as §2
Enterococcus faecalis [22] = assay: Antibacterial activity against Enterococcus faecalis at 100 ug/ml after 24 hrs by agar disk diffusion assay; format: functional; details: read-out: DIZ; in short: as §4
Staphylococcus aureus [23] = assay: Antibacterial activity against Staphylococcus aureus at 100 ug/ml after 24 hrs by agar disk diffusion assay; format: functional; details: read-out: DIZ; in short: as §4
Klebsiella pneumoniae [24] = assay: Antibacterial activity against Klebsiella pneumoniae at 100 ug/ml after 24 hrs by agar disk diffusion assay; format: functional; details: read-out: DIZ; in short: as §1
[25] = Cytotoxicity against human SK-MEL-12 cells up to 50 ug/ml after 48 hrs by SRB assay; format: functional, cell-based; in short: as §3
Candida albicans [26] = assay: Antifungal activity against Candida albicans at 25 ug/ml after 48 hrs by agar disk diffusion assay; format: functional; details: read-out: DIZ; in short: as §2
Aspergillus niger [27] = assay: Antifungal activity against Aspergillus niger at 25 ug/ml after 48 hrs by agar disk diffusion assay; format: functional; details: read-out: DIZ; in short: as §2
Escherichia coli [28] = assay: Antibacterial activity against Escherichia coli at 25 ug/ml after 24 hrs by agar disk diffusion assay; format: functional; details: read-out: DIZ; in short: as §1
Klebsiella pneumoniae [29] = assay: Antibacterial activity against Klebsiella pneumoniae at 25 ug/ml after 24 hrs by agar disk diffusion assay; format: functional; details: read-out: DIZ; in short: as §1
Homo sapiens = species: Homo sapiens; assay: Ratio of cisplatin IC50 to compound IC50 for human SK-MEL-12; format: functional
HCT-15 [30] = assay: Ratio of cisplatin IC50 to compound IC50 for human HCT15 cells; format: functional
Enterococcus faecalis [31] = assay: Antibacterial activity against Enterococcus faecalis at 25 ug/ml after 24 hrs by agar disk diffusion assay; format: functional; details: read-out: DIZ; in short: as §4
B16-F10 [32] = assay: Ratio of cisplatin IC50 to compound IC50 for mouse B16F10; format: functional
SK-OV-3 [33] = assay: Cytotoxicity against human SKOV3 cells after 48 hrs by SRB assay; format: functional, cell-based; details: SK-OV-3, 48 h; in short: as §3
Staphylococcus aureus [34] = assay: Antibacterial activity against Staphylococcus aureus at 25 ug/ml after 24 hrs by agar disk diffusion assay; format: functional; details: read-out: DIZ; in short: as §4
A549 [35] = assay: Ratio of cisplatin IC50 to compound IC50 for human A549 cells; format: functional

Structure (SMILES)	MIC (Klebsiella pneumoniae [1])	zone of inhibition at 50 µg/mL (Escherichia coli [2])	MIC (Candida albicans [3])	IC50 (SK-OV-3 [4])	MIC (Staphylococcus aureus [5])	zone of inhibition at 50 µg/mL (Aspergillus niger [6])	zone of inhibition at 50 µg/mL (Staphylococcus aureus [7])	zone of inhibition at 50 µg/mL (Klebsiella pneumoniae [8])	IC50 (HCT-15 [9])	MIC (Enterococcus faecalis [10])	IC50 (A549 [11])	MIC (Aspergillus niger [12])	IC50 [13]	MIC (Escherichia coli [14])	zone of inhibition at 50 µg/mL (Candida albicans [15])	IC50 [16]	zone of inhibition at 50 µg/mL (Enterococcus faecalis [17])	IC50 (B16-F10 [18])	zone of inhibition at 25 µg/mL (Candida albicans [26])	zone of inhibition at 25 µg/mL (Aspergillus niger [27])	further results
CCOC(=O)c1c(N)nc2c(c1-c1cccnc1)CCc1c-2[nH]c2ccc(C)cc12	50 µg/mL (≈ 125 µM)	20 mm	> 100 µg/mL	Not Active	50 µg/mL (≈ 125 µM)	4 mm	19 mm	21 mm	33.8 µg/mL (≈ 84.8 µM)	50 µg/mL (≈ 125 µM)	43.7 µg/mL (≈ 110 µM)	> 100 µg/mL	210.34 µg/mL (≈ 528 µM)	50 µg/mL (≈ 125 µM)	9 mm	24.9 µg/mL (≈ 62.5 µM)	17 mm	29.4 µg/mL (≈ 73.8 µM)			
Cc1ccc2[nH]c3c(c2c1)CCc1c-3nc(N)c(C#N)c1-c1ccccc1	100 µg/mL (≈ 285 µM)		> 100 µg/mL	Not Active	100 µg/mL (≈ 285 µM)				44.9 µg/mL (≈ 128 µM)	100 µg/mL (≈ 285 µM)	49.2 µg/mL (≈ 141 µM)	> 100 µg/mL	205.5 µg/mL (≈ 586 µM)	100 µg/mL (≈ 285 µM)				47.6 µg/mL (≈ 136 µM)			zone of inhibition at 100 µg/mL (Aspergillus niger [19]): 4 mm; zone of inhibition at 100 µg/mL (Escherichia coli [20]): 16 mm; zone of inhibition at 100 µg/mL (Candida albicans [21]): 3 mm; zone of inhibition at 100 µg/mL (Enterococcus faecalis [22]): 14 mm; zone of inhibition at 100 µg/mL (Staphylococcus aureus [23]): 12 mm; zone of inhibition at 100 µg/mL (Klebsiella pneumoniae [24]): 15 mm; IC50 [25]: Not Active
Cc1ccc2[nH]c3c(c2c1)CCc1c-3nc(N)c(C#N)c1-c1cccs1	25 µg/mL (≈ 70.1 µM)		75 µg/mL (≈ 210 µM)		25 µg/mL (≈ 70.1 µM)				3.45 µg/mL (≈ 9.68 µM)	25 µg/mL (≈ 70.1 µM)	4.04 µg/mL (≈ 11.3 µM)	75 µg/mL (≈ 210 µM)	227.37 µg/mL (≈ 638 µM)	25 µg/mL (≈ 70.1 µM)		4.61 µg/mL (≈ 12.9 µM)		2.85 µg/mL (≈ 8 µM)	17 mm	15 mm	zone of inhibition at 25 µg/mL (Escherichia coli [28]): 27 mm; zone of inhibition at 25 µg/mL (Klebsiella pneumoniae [29]): 28 mm; Ratio IC50 (Homo sapiens): 2.25; Ratio IC50 (HCT-15 [30]): 2.31; zone of inhibition at 25 µg/mL (Enterococcus faecalis [31]): 29 mm; Ratio IC50 (B16-F10 [32]): 1.94; IC50 (SK-OV-3 [33]): 10 µg/mL (≈ 28.1 µM); zone of inhibition at 25 µg/mL (Staphylococcus aureus [34]): 26 mm; Ratio IC50 (A549 [35]): 1.39
O=C1O[C@H]([C@@H](O)CO)C(O)=C1O [ASCORBIC ACID]													45.94 µg/mL (≈ 261 µM)								
CCOC(=O)c1c(N)nc2c(c1-c1cccs1)CCc1c-2[nH]c2ccc(C)cc12	25 µg/mL (≈ 62 µM)		75 µg/mL (≈ 186 µM)	Not Active	25 µg/mL (≈ 62 µM)				22.5 µg/mL (≈ 55.8 µM)	25 µg/mL (≈ 62 µM)	23.4 µg/mL (≈ 58 µM)	75 µg/mL (≈ 186 µM)	244.85 µg/mL (≈ 607 µM)	25 µg/mL (≈ 62 µM)		48.2 µg/mL (≈ 119 µM)		19.4 µg/mL (≈ 48 µM)	18 mm	17 mm	zone of inhibition at 25 µg/mL (Escherichia coli [28]): 26 mm; zone of inhibition at 25 µg/mL (Klebsiella pneumoniae [29]): 29 mm; zone of inhibition at 25 µg/mL (Enterococcus faecalis [31]): 28 mm; zone of inhibition at 25 µg/mL (Staphylococcus aureus [34]): 27 mm
Cc1ccc2[nH]c3c(c2c1)CCc1c-3nc(N)c(C#N)c1-c1cccnc1	50 µg/mL (≈ 142 µM)	19 mm	> 100 µg/mL		50 µg/mL (≈ 142 µM)	3 mm	20 mm	18 mm	47.6 µg/mL (≈ 136 µM)	50 µg/mL (≈ 142 µM)	16.1 µg/mL (≈ 45.9 µM)	> 100 µg/mL	511.24 µg/mL (≈ 1450 µM)	50 µg/mL (≈ 142 µM)	5 mm	16.6 µg/mL (≈ 47.3 µM)	20 mm	13.7 µg/mL (≈ 39 µM)			IC50 (SK-OV-3 [33]): 10.6 µg/mL (≈ 30.1 µM)
